Consider 13 compounds from ChEMBL document CHEMBL1250425, “New antimalarials with a triterpenic scaffold from Momordica balsamina” (Bioorg Med Chem, 2010).

A word on the IC50: it is the concentration that gives 50% inhibition.

Data set [1] concerns Plasmodium falciparum. Nature of the data set: Antimalarial activity against chloroquine-sensitive Plasmodium falciparum 3D7 infected in erythrocytes after 48 hrs by SYBR Green 1-based fluorescence assay. Format: functional, organism-based. To be noted: 3D7, 48 h. The essentials: (§1)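 Parasites grown in fresh erythrocytes in RPMI 1640 with 25 mM HEPES, 6.8 mM hypoxanthine, 10% AlbuMAX II, 37 °C under 5% O2/3–5% CO2/N2. Compounds from DMSO stocks tested at 0.156–100 µg/mL in duplicate, with 1% parasitaemia ring stages at 2% haematocrit, 48 h at 37 °C. SYBR Green I lysis buffer added, 1 h dark at room temperature, fluorescence read at 485/535 nm, IC50 by nonlinear fit.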

Data set [2] relates to Plasmodium falciparum. Nature of the data set: Antimalarial activity against chloroquine-resistant Plasmodium falciparum Dd2 infected in erythrocytes after 48 hrs by SYBR Green 1-based fluorescence assay. To be noted: Dd2, 48 h. The class given is functional, organism-based. The essentials: as §1
The nature of data set [3]: Selectivity index, ratio of IC50 for human MCF7 cells to IC50 for chloroquine-sensitive Plasmodium falciparum 3D7. To be noted: read-out: Selectivity Index. Format: toxicity, cell-based.
Data set [4] is described as follows: Selectivity index, ratio of IC50 for human MCF7 cells to IC50 for chloroquine-resistant Plasmodium falciparum Dd2. The class given is toxicity, cell-based. To be noted: read-out: Selectivity Index.
In data set [5] the test system is MCF7. Nature of the data set: Cytotoxicity against human MCF7 cells after 24 hrs by MTT assay. The class given is cell-based. To be noted: MCF7, 24 h. The essentials:
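MCF-7 grown in RPMI 1640 with 10% heat-inactivated horse serum, 2 mM L-glutamine, antibiotics; 5% CO2, 37 °C. 2 × 10^4 cells/well added to serially diluted compound, 24 h at 37 °C; MTT (5 mg/mL stock) 4 h, then 10% SDS overnight; OD 550 nm (ref 630 nm). Growth inhibition vs cell and medium controls; IC50 as mean ± SD of three experiments.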
(In general: Tetrazolium assays rely on reduction of a dye to a coloured formazan, in cell work by metabolically active cells.)

Regarding `CC(C)=C[C@H](O)C[C@@H](C)[C@H]1CC[C@@]2(C)[C@@H]3[C@@H](O)C=C4[C@@H](CC[C@H](O)[C@]4(C)CO)[C@]3(C)CC[C@]12C` [BALSAMINOL A], the values for the half-maximal inhibitory concentration (IC50) in data set [1] and in data set [2] were 17.1 µM and 23.5 µM, respectively. Further, the selectivity ratio in data set [3] is 2.3; in data set [4] it was 1.7.

For `CC(C)=C[C@H](O)C[C@@H](C)[C@H]1CC[C@@]2(C)[C@@H]3C=C[C@@]45OC[C@]3(CC[C@]12C)[C@@H]4CC[C@H](O)C5(C)C` [KARAVILAGENIN E], the IC50 worked out at 7.4 µM in data set [1] and 8.2 µM in data set [2]. In addition, the selectivity ratio was determined as 4.2 in data set [3] and 3.7 in data set [4].

On to `COC(C)(C)/C=C/C[C@@H](C)[C@H]1CC[C@@]2(C)[C@@H]3[C@@H](O[C@H]4O[C@@H](CO)[C@H](O)[C@H](O)[C@@H]4O)C=C4[C@@H](CC[C@H](O)C4(C)C)[C@]3(C)CC[C@]12C` [BALSAMINOSIDE A], for which the 50% inhibitory concentration (IC50) in data set [1] came to 4.6 µM; in data set [2], 4 µM; in data set [5], 19 µM. In addition, the selectivity ratio in data set [3] came to 4.2; in data set [4], 4.7.

Take `CC(C)=C[C@H](O)C[C@@H](C)[C@H]1CC[C@@]2(C)[C@@H]3C(=O)C=C4[C@@H](CC[C@H](O)C4(C)C)[C@]3(C)CC[C@]12C` [BALSAMINOL E]: the IC50 in data set [1] is 20.4 µM; in data set [2], 19.6 µM; in data set [5], 44.2 µM. For the same compound, the selectivity ratio was 2.2 in data set [3] and 2.3 in data set [4].

Consider `C[C@H](C/C=C/C(C)(C)O)[C@H]1CC[C@@]2(C)[C@@H]3[C@@H](O)C=C4[C@@H](CC[C@H](O)[C@]4(C)CO)[C@]3(C)CC[C@]12C` [BALSAMINAGENIN A], for which the results for the concentration for half-maximal inhibition (IC50) in data set [1], in data set [2] and in data set [5] were 19.1 µM, 27.3 µM and 65.1 µM, respectively. Also, the selectivity ratio was 3.4 in data set [3] and 2.4 in data set [4].

For the compound `COC(C)(C)/C=C/C[C@@H](C)[C@H]1CC[C@@]2(C)[C@@H]3[C@@H](O)C=C4[C@@H](CC[C@H](O)[C@]4(C)CO)[C@]3(C)CC[C@]12C` [BALSAMINAGENIN B], the IC50 worked out at 18.7 µM in data set [1], 19.2 µM in data set [2] and 34 µM in data set [5]. For the same compound, the selectivity ratio in data set [3] and in data set [4] was 1.8 throughout.

`CO[C@H]1C=C2[C@@H](CC[C@H](O)C2(C)C)[C@]2(C)C[C@@H](O)[C@]3(C)[C@@H]([C@H](C)C/C=C/C(C)(C)O)CC[C@@]3(C)[C@H]12`: the values for the IC50 in data set [1], in data set [2] and in data set [5] were 17.7 µM, 28.3 µM and 55.4 µM, respectively. The selectivity ratio in data set [3] came out at 3.1; in data set [4], 2.

Regarding `C[C@H](C/C=C/C(C)(C)O)[C@H]1CC[C@@]2(C)[C@@H]3[C@@H](O)C=C4[C@@H](CC[C@H](O)C4(C)C)[C@]3(C)CC[C@]12C`, the IC50 came to 30.6 µM in data set [1] and 50.1 µM in data set [2]. Also, the selectivity ratio in data set [3] amounted to 1.5; in data set [4], 0.9.

In the case of `CC(=O)C[C@@H](C)[C@H]1CC[C@@]2(C)[C@@H]3C(=O)C=C4[C@@H](CC[C@H](O)[C@]4(C)CO)[C@]3(C)CC[C@]12C` [BALSAMINOL D], the IC50 in data set [1] is 25.9 µM; in data set [2], 45.6 µM; in data set [5] it was > 133 µM. The selectivity ratio is > 5.1 in data set [3] and > 2.9 in data set [4].

`C[C@H](C/C=C/C(C)(C)O)[C@H]1CC[C@@]2(C)[C@@H]3[C@@H](O)C=C4[C@@H](CC[C@H](O)C4(C)C)[C@]3(C)C[C@@H](O)[C@]12C` [CUCURBALSAMINOL A]: the IC50 was 13.2 µM in data set [1], 17.6 µM in data set [2] and > 133 µM in data set [5]. For the same compound, the selectivity ratio in data set [3] is > 10.1; in data set [4], > 7.6.

As for `CC(C)=CC(=O)C[C@@H](C)[C@H]1CC[C@@]2(C)[C@@H]3C(=O)C=C4[C@@H](CC[C@H](O)[C@]4(C)CO)[C@]3(C)CC[C@]12C` [BALSAMINOL C], the values for the IC50 in data set [1], in data set [2] and in data set [5] were 19.6 µM, 22.4 µM and 70.5 µM, respectively. Besides, the selectivity ratio in data set [3] was found to be 3.6; in data set [4] it was 3.2.

As for `C=C(C)[C@@H](O)[C@H](O)C[C@@H](C)[C@H]1CC[C@@]2(C)[C@@H]3[C@@H](O)C=C4[C@@H](CC[C@H](O)[C@]4(C)CO)[C@]3(C)CC[C@]12C` [BALSAMINAPENTAOL A], the results for the IC50 in data set [1] and in data set [2] were 14.6 µM and 33 µM, respectively. Besides, the selectivity ratio in data set [3] was found to be 3.2; in data set [4], 1.4.

Take `CO[C@H]1C=C2[C@@H](CC[C@H](O)[C@]2(C)CO)[C@]2(C)CC[C@]3(C)[C@@H]([C@H](C)C[C@@H](O)C=C(C)C)CC[C@@]3(C)[C@H]12` [BALSAMINOL B]: the 50% inhibitory concentration (IC50) in data set [1] is 15.2 µM; in data set [2], 17.9 µM; in data set [5], 31 µM. The selectivity ratio worked out at 2 in data set [3] and 1.7 in data set [4].
